ChEMBL document CHEMBL1148483, “Potent nonclassical nucleoside antiviral drugs based on the N,N-diarylformamidine concept” (J Med Chem, 2004)
“And” between values parts separate entries of the source, which are not always exact repeats. Equal entries are not always repeated.

Experiments:
[1] = Partition coefficient (logP); assay type: physicochemical; details: octanol/water
[2] = test system: MT4; test: Effective concentration to inhibit HIV-1 IIIB cytopathicity in MT-4 cells was determined in vitro; assay type: functional, cell-based; details: Homo sapiens
Summary of the method: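 HIV-1 IIIB-infected MT-4 cells (RPMI 1640, 10% FCS); inhibition of virus-induced cytopathicity read 5 days post-infection; EC50 = concentration inhibiting cytopathicity by 50%.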

[3] = test system: HepG2; test: Effective concentration to inhibit hepatitis B virus DNA formation in HepG2.2.15 cells was determined in vitro; details: Homo sapiens
[4] = test system: PBMC; test: Concentration required to cause death of PBMC cells was determined in vitro; assay type: functional; details: Homo sapiens
Summary of the method: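 Healthy-donor PBMCs activated 3 days with PHA-P (1 μg/mL) and rhIL-2 (5 IU/mL), 100 000 cells/well in RPMI 1640/10% FCS + 20 IU/mL rhIL-2; drug-induced cytotoxicity judged by microscopic observation; CC50 = concentration causing 50% death of uninfected cells.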

[5] = test system: PBMC; test: Effective concentration to inhibit HIV-1 LAI cytopathicity in PBMC cells was determined in vitro; assay type: functional, cell-based; details: Homo sapiens
Summary of the method: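 PHA-P/rhIL-2-activated PBMCs (100 000/well) pretreated 30 min with compound, then infected with 75 TCID50 HIV-1/LAI; supernatant RT activity measured at day 7; triplicates, mean ± SD; EC50 from percent of untreated controls, 50% inhibition of replication.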

[6] = test system: MT4; test: Concentration required to cause death of MT-4 cells was determined in vitro; assay type: functional; details: Homo sapiens
Summary of the method: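 Uninfected (mock-infected) MT-4 cells grown in RPMI 1640 + 10% heat-inactivated FCS, 2 mM L-glutamine, gentamicin; viability measured at day 5 at 37 °C, 5% CO2; CC50 = concentration causing 50% death of uninfected cells.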

[7] = test system: MT4; test: Selectivity index is the ratio of CC50 to EC50 values; assay type: functional
Summary of the method: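 Selectivity index = CC50/EC50 for uninfected versus HIV-1-infected MT-4 cells or PBMCs.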

[8] = Half life is the time required for hydrolysis of compound to 3TC in HepG 2.2.15 lysate medium at 37 degree celsius; assay type: ADME, HepG2 2.2.15; details: human, HepG 2.2.15 cell lysate
Summary of the method: (§1)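 Cell lysates prepared from PBS-washed HepG2.2.15 or MT-4 cells, about 10×10^6 cells/mL, in Tris-HCl 50 mM, NaCl 150 mM, EDTA 0.1 mM, 0.5% NP40 and protease inhibitors. Lysis 10 min on ice, then centrifuged; supernatant used. Compound added from DMSO to a final concentration around 5×10^-4 M, 37 °C. Timed samples quenched in cold methanol, HPLC at 317 nm. t1/2 is the time to 50% conversion to 3TC.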

[9] = Half life is the time required for hydrolysis of compound to 3TC in MT-4 lysate medium at 37 degree celsius; assay type: ADME; details: human, MT-4 cell lysate; summary of the method: as §1
[10] = Half life is the time required for hydrolysis of compound to 3TC in HBV medium at 37 degree celsius; assay type: ADME
Summary of the method: (§2)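 Compound in DMSO diluted 1:100 into medium, final concentration around 5×10^-4 M, and held at 37 °C. Media: PBS (0.01 M, pH 7.4), HepG2.2.15 culture medium, or MT-4 medium (RPMI 1640 + 10% FCS). Samples taken over time and quenched in ice-cold methanol. Conversion to 3TC followed by HPLC at 317 nm. t1/2 is the time to 50% hydrolysis.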

[11] = Half life is the time required for hydrolysis of compound to 3TC in HIV medium at 37 degree celsius; assay type: ADME; summary of the method: as §2
[12] = Half life is the time required for hydrolysis of compound to 3TC in PBS medium at 37 degree celsius; assay type: ADME; summary of the method: as §2

Nc1ccn([C@@H]2CS[C@H](CO)O2)c(=O)n1 [LAMIVUDINE]
logP [1]: 0.06 | EC50 [2]: 500 nM | EC50 [3]: 200 nM | CC50 [4]: > 10000 nM | EC50 [5]: 11.6 nM | CC50 [6]: > 44000 nM

Nc1ccn([C@H]2CC[C@@H](CO)O2)c(=O)n1 [ZALCITABINE]
logP [1]: -0.58 | SI [7]: 135 | EC50 [2]: 1040 nM | CC50 [6]: 141000 nM

O=c1nc(/N=C/N2CCOCC2)ccn1C1CSC(CO)O1 (stereo not drawn)
logP [1]: 0.62 | half-life [8]: 2.5 h | EC50 [2]: 400 nM | EC50 [3]: 50 nM | CC50 [4]: > 10000 nM | half-life [9]: 3.5 h | half-life [10]: 1 h | EC50 [5]: 6.2 nM | half-life [11]: 1.5 h | half-life [12]: 2.5 h | CC50 [6]: > 265000 nM

CN(C)/C=N/c1ccn(C2CSC(CO)O2)c(=O)n1 (stereo not drawn)
logP [1]: 1.02 | SI [7]: >772 and >422 | half-life [8]: 3 h | EC50 [2]: 570 nM | EC50 [3]: 10 nM | CC50 [4]: > 10000 nM | half-life [9]: 4.5 h | half-life [10]: 2 h | EC50 [5]: 23.7 nM | half-life [11]: 2.5 h | half-life [12]: 3.5 h | CC50 [6]: > 440000 nM
